According to ChEMBL document CHEMBL4052586, “Design of Potent and Selective Cathepsin G Inhibitors Based on the Sunflower Trypsin Inhibitor-1 Scaffold” (J Med Chem, 2017):
The source made the active and inactive calls. The calls are words filed in the database; no cut-off is given here. Positions of bridges follow the written chain, without caps; N, C: chain ends. Non-standard residues stand in square brackets, D forms with d. Residues, ends and D or L forms follow the SMILES beside them. ξ: configuration not given here. Phe(4-guanidino) = N=C(N)Nc1ccc(C[C@H](N)C(=O)O)cc1; ξNle = CCCCC(N)C(=O)O

What was measured:
[1] = Inhibition of bovine trypsin using Tos-GPR-AMC as substrate preincubated for 30 mins followed by substrate addition
Cathepsin G = target: T1, Cathepsin G (Homo sapiens, UniProt P08311); experiment: Inhibition of human cathepsin G using Suc-AAPF-MCA as substrate after 30 mins
T1 sequence (P08311 whole entry): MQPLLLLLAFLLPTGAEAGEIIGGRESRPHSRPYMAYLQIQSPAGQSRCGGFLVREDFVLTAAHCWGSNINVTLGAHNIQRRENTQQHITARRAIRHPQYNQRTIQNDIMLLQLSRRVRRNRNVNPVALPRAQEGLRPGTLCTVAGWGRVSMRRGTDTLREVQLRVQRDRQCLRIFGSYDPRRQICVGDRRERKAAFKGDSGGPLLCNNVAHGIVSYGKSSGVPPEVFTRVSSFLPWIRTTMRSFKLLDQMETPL

[2] = target: T2, Myeloblastin (Homo sapiens) (UniProt P24158); experiment: Inhibition of human PR3 at 10000 nM using Suc(OMe)-AAPV-MCA as substrate after 30 mins relative to control
T2 sequence (whole entry): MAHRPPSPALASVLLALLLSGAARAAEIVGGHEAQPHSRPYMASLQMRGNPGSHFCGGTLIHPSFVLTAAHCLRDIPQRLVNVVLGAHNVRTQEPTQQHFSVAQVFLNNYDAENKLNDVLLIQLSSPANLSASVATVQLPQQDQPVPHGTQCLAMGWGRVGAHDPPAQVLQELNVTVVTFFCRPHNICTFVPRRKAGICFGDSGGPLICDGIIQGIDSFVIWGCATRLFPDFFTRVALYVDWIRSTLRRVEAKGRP

Homo sapiens [3] = species: Homo sapiens; experiment: Selectivity ratio of Ki for human neutrophil elastase to Ki for human cathepsin G
Procedure, shortened: (§1)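 Each Ki was determined after 30 min room-temperature protease–inhibitor equilibration, with chromogenic (405 nm) or fluorogenic (360/460 nm) substrate readout in Tris/NaCl buffer pH 8.0. Morrison Ki was fitted by non-linear regression, three independent triplicate experiments, and the off-target Ki was divided by the cathepsin G Ki.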

Homo sapiens [4] = species: Homo sapiens; experiment: Selectivity ratio of Ki for human PR3 to Ki for human cathepsin G
Procedure, shortened: as §1

Myeloblastin = target: T3, Myeloblastin (Homo sapiens, UniProt P24158); experiment: Inhibition of human PR3 using Suc(OMe)-AAPV-MCA as substrate after 30 mins
T3 sequence (P24158 whole entry): T2 sequence (whole entry)
Procedure, shortened: (§2)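 Protease and inhibitor equilibrated 30 min at room temperature, then MCA substrate added in assay buffer (0.15 M NaCl, 0.1 M Tris·HCl pH 8.0, 0.005% Triton X-100). Fluorescence was read at ex 360/em 460 nm over 10 min. Morrison Ki was fitted by non-linear regression from three independent triplicate experiments.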

Neutrophil elastase = target: T4, Neutrophil elastase (Homo sapiens, UniProt P08246); experiment: Inhibition of human neutrophil elastase using Suc(OMe)-AAPV-pNA as substrate after 30 mins
T4 sequence (P08246 whole entry): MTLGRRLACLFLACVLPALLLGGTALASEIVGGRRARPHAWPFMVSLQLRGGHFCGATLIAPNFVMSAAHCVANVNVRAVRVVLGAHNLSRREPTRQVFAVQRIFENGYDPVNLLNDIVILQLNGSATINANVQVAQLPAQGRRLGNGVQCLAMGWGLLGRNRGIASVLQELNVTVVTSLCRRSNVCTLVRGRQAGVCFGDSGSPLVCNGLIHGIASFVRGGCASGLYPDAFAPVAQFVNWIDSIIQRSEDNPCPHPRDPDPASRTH
Procedure, shortened: (§3)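 Inhibitor and protease were preincubated 30 min at room temperature. pNA substrate release was read at 405 nm for 5 min in 0.15 M NaCl, 0.1 M Tris·HCl pH 8.0, 0.005% Triton X-100, with 10% acetonitrile. Morrison Ki was obtained by non-linear regression from three independent triplicate experiments.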

Homo sapiens [5] = species: Homo sapiens; experiment: Selectivity ratio of Ki for recombinant KLK7 (unknown origin) to Ki for human cathepsin G
Procedure, shortened: as §1

[6] = Inhibition of bovine chymotrypsin using Suc(OMe)-AAPV-MCA as substrate after 30 mins; parameters: species or system Bos taurus
Procedure, shortened: as §2

Chymase = target: T5, Chymase (Rattus norvegicus, UniProt P50339); experiment: Inhibition of rat mast cell chymase using Suc-AAPF-pNA as substrate after 30 mins
T5 sequence (P50339 whole entry): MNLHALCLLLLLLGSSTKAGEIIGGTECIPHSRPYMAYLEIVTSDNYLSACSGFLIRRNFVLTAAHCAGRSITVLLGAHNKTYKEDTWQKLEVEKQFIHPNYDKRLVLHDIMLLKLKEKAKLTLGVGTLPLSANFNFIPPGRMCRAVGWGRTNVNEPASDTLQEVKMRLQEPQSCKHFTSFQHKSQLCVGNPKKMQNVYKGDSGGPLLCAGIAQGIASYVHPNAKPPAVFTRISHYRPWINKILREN
Procedure, shortened: as §3

Kallikrein-7 = Kallikrein-7 (Homo sapiens, UniProt P49862); experiment: Inhibition of recombinant KLK7 (unknown origin) expressed in zymogen form in Pichia pastorisstrain X-33 using KHLY-pNA as substrate after 30 mins
Kallikrein-7, sequence (P49862 whole entry): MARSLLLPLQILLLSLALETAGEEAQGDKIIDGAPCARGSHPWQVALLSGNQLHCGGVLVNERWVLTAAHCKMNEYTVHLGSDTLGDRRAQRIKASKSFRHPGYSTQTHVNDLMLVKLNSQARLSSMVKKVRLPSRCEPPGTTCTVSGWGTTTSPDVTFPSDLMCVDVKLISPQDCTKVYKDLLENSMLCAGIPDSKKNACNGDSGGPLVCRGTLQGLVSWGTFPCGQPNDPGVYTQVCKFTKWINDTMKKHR
Procedure, shortened: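 Pro-KLK7 from Pichia supernatant was cation-exchange purified, activated with enterokinase (37°C, 2 h), repurified, and active-site titrated with α1-antitrypsin. After 30 min room-temperature equilibration with inhibitor, pNA hydrolysis was followed at 405 nm for 5 min in Tris/NaCl/Triton buffer pH 8.0 with 10% acetonitrile. Morrison Ki came from three independent triplicate runs.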

[7] = Selectivity ratio of Ki for bovine chymotrypsin to Ki for human cathepsin G
Procedure, shortened: as §1

[8] = Selectivity ratio of Ki for rat mast cell chymase to Ki for human cathepsin G
Procedure, shortened: as §1

Homo sapiens [9] = species: Homo sapiens; experiment: Selectivity ratio of Ki for human plasmin to Ki for human cathepsin G
Procedure, shortened: as §1

[10] = Inhibition of bovine trypsin using Boc-QAR-MCA as substrate after 30 mins; parameters: species or system Bos taurus
Procedure, shortened: as §2

Plasminogen [11] = target: T6, Plasminogen (Homo sapiens, UniProt P00747); experiment: Inhibition of human plasmin using Ac-RM(O2)YRpNA as substrate after 30 mins
T6 sequence (P00747 97-580 limits assumed): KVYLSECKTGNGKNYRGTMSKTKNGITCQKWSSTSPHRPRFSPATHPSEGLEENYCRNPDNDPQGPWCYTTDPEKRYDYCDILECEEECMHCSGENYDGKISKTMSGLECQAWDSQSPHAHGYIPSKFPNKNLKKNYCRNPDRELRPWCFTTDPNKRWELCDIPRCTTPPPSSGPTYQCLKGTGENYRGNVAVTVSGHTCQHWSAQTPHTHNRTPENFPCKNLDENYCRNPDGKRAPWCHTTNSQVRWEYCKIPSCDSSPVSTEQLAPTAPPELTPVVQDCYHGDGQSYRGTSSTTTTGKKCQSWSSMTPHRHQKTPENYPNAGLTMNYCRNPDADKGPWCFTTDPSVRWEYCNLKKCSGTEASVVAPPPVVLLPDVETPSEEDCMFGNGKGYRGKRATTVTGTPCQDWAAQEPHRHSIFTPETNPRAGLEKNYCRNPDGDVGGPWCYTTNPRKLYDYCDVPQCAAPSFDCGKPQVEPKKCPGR
T6 sequence (P00747 581-810 limits assumed): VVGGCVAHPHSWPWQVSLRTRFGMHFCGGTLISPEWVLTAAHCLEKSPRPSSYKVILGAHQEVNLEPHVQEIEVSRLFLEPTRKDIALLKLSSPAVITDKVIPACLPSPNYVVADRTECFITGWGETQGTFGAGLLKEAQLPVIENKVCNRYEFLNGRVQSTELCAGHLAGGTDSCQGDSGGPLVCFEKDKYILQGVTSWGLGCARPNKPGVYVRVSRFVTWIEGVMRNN
Procedure, shortened: as §3

Prothrombin [12] = target: T7, Prothrombin (Homo sapiens, UniProt P00734); experiment: Inhibition of human alpha-thrombin using Glt-Gly-Arg-MCA as substrate after 30 mins
Procedure, shortened: as §2

[13] = Selectivity ratio of Ki for bovine trypsin to Ki for human cathepsin G
Procedure, shortened: as §1

Homo sapiens [14] = species: Homo sapiens; experiment: Selectivity ratio of Ki for human alpha-thrombin to Ki for human cathepsin G
Procedure, shortened: as §1

Bos taurus = species: Bos taurus; experiment: Inhibition of bovine chymotrypsin at 10000 nM using Suc(OMe)-AAPV-MCA as substrate after 30 mins relative to control
[15] = target: T8, Cathepsin G (Homo sapiens) (UniProt P08311); experiment: Inhibition of human cathepsin G assessed as decrease in angiotensin-2 generation from angiotensin-1 at 100 nM after 1.5 to 3 hrs by RP-UPLC/mass spectroscopic method; conditions: in the assay text read “1.5 to 5 hrs” for “1.5 to 3 hrs”
T8 sequence (whole entry): T1 sequence (P08311 whole entry)
Procedure, shortened: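 Cathepsin G (10 nM) was incubated with angiotensin I (10 µM) in assay buffer, with or without inhibitor at 100 nM. Aliquots were taken at 1.5, 3 and 5 h and quenched with 2% TFA. Angiotensin I cleavage and angiotensin II formation were analysed by RP-UPLC and electrospray mass spectrometry.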

Plasminogen [16] = target: T6, Plasminogen; experiment: Inhibition of human plasmin at 10000 nM using Ac-RM(O2)YRpNA as substrate after 30 mins
Prothrombin [17] = target: T7, Prothrombin; experiment: Inhibition of human alpha-thrombin at 10000 nM using Glt-Gly-Arg-MCA as substrate after 30 mins

Compound | Ki (Cathepsin G) | inhibition [2] | Ratio Ki (Homo sapiens [3]) | Ratio Ki (Homo sapiens [4]) | Ki (Myeloblastin) | Ki (Neutrophil elastase) | Ratio Ki (Homo sapiens [5]) | Ki [6] | Ki (Chymase) | Ki (Kallikrein-7) | Ratio Ki [7] | Ratio Ki [8] | further results
CC[C@H](C)[C@@H]1NC(=O)[C@@H]2CCCN2C(=O)[C@@H]2CCCN2C(=O)[C@H]([C@@H](C)CC)NC(=O)[C@H](CO)NC(=O)[C@H](CCCCN)NC(=O)[C@H]([C@@H](C)O)NC(=O)[C@@H]2CSSC[C@H](NC1=O)C(=O)N[C@@H](Cc1ccccc1)C(=O)N1CCC[C@H]1C(=O)N[C@@H](CC(=O)O)C(=O)NCC(=O)N[C@@H](CCCNC(=N)N)C(=O)N2 | 730 nM |  |  |  |  |  |  |  |  |  |  |  | Ki [1]: 0.0017 nM
CCCCC1NC(=O)[C@@H]2CSSC[C@H](NC(=O)[C@H]([C@@H](C)CC)NC(=O)[C@@H]3CCCN3C(=O)[C@@H]3CCCN3C(=O)[C@H](CC(=O)O)NC(=O)[C@H](CO)NC(=O)[C@H](Cc3ccccc3)NC1=O)C(=O)N[C@@H](Cc1ccccc1)C(=O)N1CCC[C@H]1C(=O)N[C@@H](CC(N)=O)C(=O)NCC(=O)N[C@@H]([C@@H](C)O)C(=O)N2 (stereo partly drawn) (cyclo(CFPNGTC[ξNle]FSDPPI); disulfide 1-7) | 1.7 nM | < 20% | 5200 | > 5900 | > 10000 nM | 8900 nM | 76 | 140 nM | 7.7 nM | 130 nM | 83 | 4.5 | 
CCCCC1NC(=O)[C@@H]2CSSC[C@H](NC(=O)[C@H]([C@@H](C)CC)NC(=O)[C@@H]3CCCN3C(=O)[C@@H]3CCCN3C(=O)[C@H](CC(=O)O)NC(=O)[C@H](CO)NC(=O)[C@H](Cc3ccc(NC(=N)N)cc3)NC1=O)C(=O)N[C@@H](Cc1ccccc1)C(=O)N1CCC[C@H]1C(=O)N[C@@H](CC(N)=O)C(=O)NCC(=O)N[C@@H]([C@@H](C)O)C(=O)N2 (stereo partly drawn) (cyclo(CFPNGTC[ξNle][Phe(4-guanidino)]SDPPI); disulfide 1-7) | 1.6 nM | < 20% | 27000 | > 6300 | > 10000 nM | 43000 nM | 460 | > 10000 nM | 19600 nM | 740 nM | > 6300 | 12000 | Ratio Ki (Homo sapiens [9]): > 6300; Ki [10]: 580 nM; Ki (Plasminogen [11]): > 10000 nM; Ki (Prothrombin [12]): > 10000 nM; Ratio Ki [13]: 360; Ratio Ki (Homo sapiens [14]): > 6300; inhibition (Bos taurus): < 20%; inhibition [15]: Active; inhibition (Plasminogen [16]): < 20%; inhibition (Prothrombin [17]): < 20%
CC[C@H](C)[C@@H]1NC(=O)[C@@H]2CCCN2C(=O)[C@@H]2CCCN2C(=O)[C@H](CC(=O)O)NC(=O)[C@H](CO)NC(=O)[C@H](CCCNC(=N)N)NC(=O)[C@H]([C@@H](C)O)NC(=O)[C@@H]2CSSC[C@H](NC1=O)C(=O)N[C@@H](CC(N)=O)C(=O)N1CCC[C@H]1C(=O)N[C@@H](CC(N)=O)C(=O)NCC(=O)N[C@@H]([C@@H](C)O)C(=O)N2 (cyclo(CNPNGTCTRSDPPI); disulfide 1-7) | 12 nM |  |  |  |  |  |  |  |  |  |  |  | 
CCCCC1NC(=O)[C@@H]2CSSC[C@H](NC(=O)[C@H]([C@@H](C)CC)NC(=O)[C@@H]3CCCN3C(=O)[C@@H]3CCCN3C(=O)[C@H]([C@@H](C)CC)NC(=O)[C@H](CO)NC(=O)[C@H](Cc3ccccc3)NC1=O)C(=O)N[C@@H](Cc1ccccc1)C(=O)N1CCC[C@H]1C(=O)N[C@@H](CC(N)=O)C(=O)NCC(=O)N[C@@H]([C@@H](C)O)C(=O)N2 (stereo partly drawn) (cyclo(CFPNGTC[ξNle]FSIPPI); disulfide 1-7) | 0.89 nM | < 20% | 13000 | > 11000 | > 10000 nM | 12000 nM | 78 | 1.9 nM |  | 69 nM | 2.1 |  | 
CC[C@H](C)[C@@H]1NC(=O)[C@@H]2CCCN2C(=O)[C@@H]2CCCN2C(=O)[C@H]([C@@H](C)CC)NC(=O)[C@H](CO)NC(=O)[C@H](CCCNC(=N)N)NC(=O)[C@H]([C@@H](C)O)NC(=O)[C@@H]2CSSC[C@H](NC1=O)C(=O)N[C@@H](CC(N)=O)C(=O)N1CCC[C@H]1C(=O)N[C@@H](CC(N)=O)C(=O)NCC(=O)N[C@@H]([C@@H](C)O)C(=O)N2 (cyclo(CNPNGTCTRSIPPI); disulfide 1-7) | 490 nM |  |  |  |  |  |  |  |  |  |  |  | 
